Reference: ChEMBL document CHEMBL3124843, “Synthesis, cytostatic, antimicrobial, and anti-HCV activity of 6-substituted 7-(het)aryl-7-deazapurine ribonucleosides” (J Med Chem, 2014)
Calls of active or inactive are those of the source. No rule for the calls is given here.

Experiments:
[1] = system: K562; assay: Cytostatic activity against paclitaxel-resistant human K562 cells after 72 hrs by MTT assay; assay type: functional, cell-based; conditions: K562, 72 h
Outline: (§1)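 IC50 is the concentration that cuts cell growth by 50%, read by quantitative metabolic MTT staining after a 3-day treatment. The resistant sublines were made by raising the concentration of the cytotoxic drug step by step. CEM-DNR-bulk (daunorubicin-selected) stably overexpresses mrp-1. K562-TAX (paclitaxel-selected) expresses only mdr-1. HCT116p53−/− carries null p53 alleles. BJ and MRC-5 are nonmalignant fibroblasts.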

[2] = system: Pseudomonas aeruginosa; assay: Antibacterial activity against multi-resistant Pseudomonas aeruginosa A/16575 after 24 hrs; assay type: functional, organism-based
[3] = system: Enterococcus faecalis; assay: Antibacterial activity against Enterococcus faecalis CCM 4224 after 24 hrs; assay type: functional, organism-based
[4] = system: CCRF-CEM; assay: Cytostatic activity against human CCRF-CEM cells after 72 hrs by MTT assay; assay type: functional, cell-based; outline: as §1
[5] = system: MRC5; assay: Cytostatic activity against human MRC5 cells after 72 hrs by MTT assay; assay type: ADME, cell-based; conditions: MRC5, 72 h; outline: as §1
[6] = system: Escherichia coli; assay: Antibacterial activity against Escherichia coli CCM 3954 after 24 hrs; assay type: functional, organism-based
[7] = system: A549; assay: Cytostatic activity against human A549 cells after 72 hrs by MTT assay; assay type: functional, cell-based; conditions: A549, 72 h; outline: as §1
[8] = system: HCT-116; assay: Cytostatic activity against p53-deficient human HCT116 cells after 72 hrs by MTT assay; assay type: functional, cell-based; conditions: HCT-116, 72 h; outline: as §1
[9] = system: Staphylococcus aureus; assay: Antibacterial activity against methicillin-resistant Staphylococcus aureus MRSA 4591 after 24 hrs; assay type: functional, organism-based
[10] = system: HL-60; assay: Antiproliferative activity against human HL60 cells after 72 hrs by XTT assay; assay type: functional, cell-based; conditions: HL-60, 72 h
Outline: (§2)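 Antiproliferative test on HL-60 promyelocytic leukemia and HeLa S3 cervical carcinoma cells growing in liquid suspension.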

[11] = system: Pichia kudriavzevii; assay: Antifungal activity against Candida crusei after 48 hrs; assay type: functional, organism-based
[12] = system: HCT-116; assay: Cytostatic activity against human HCT116 cells after 72 hrs by MTT assay; assay type: functional, cell-based; conditions: HCT-116, 72 h; outline: as §1
[13] = system: Pseudomonas aeruginosa; assay: Antibacterial activity against Pseudomonas aeruginosa CCM 3955 after 24 hrs; assay type: functional, organism-based
[14] = system: Candida tropicalis; assay: Antifungal activity against Candida tropicalis after 48 hrs; assay type: functional, organism-based
[15] = Cytotoxicity against human HuH7 cells infected with Hepatitis C virus subtype 1b; assay type: cell-based, Huh-7
[16] = system: Hepatitis C virus; assay: Antiviral activity against Hepatitis C virus subtype 1b infected in human HuH7 cells; assay type: functional, organism-based, Hepacivirus hominis; conditions: genotype 1b, Huh-7
[17] = system: Escherichia coli; assay: Antibacterial activity against multi-resistant Escherichia coli C/16702 after 24 hrs; assay type: functional, organism-based
[18] = Cytotoxicity against human HuH7 cells infected with Hepatitis C virus subtype 2a; assay type: cell-based, Huh-7
[19] = system: Candida albicans; assay: Antifungal activity against Candida albicans after 48 hrs; assay type: functional, organism-based
[20] = Cytostatic activity against human CEM-DNR-bulk cells after 72 hrs by MTT assay; assay type: functional, cell-based; outline: as §1
[21] = system: HepG2; assay: Antiproliferative activity against human HepG2 cells after 72 hrs by XTT assay; assay type: functional, cell-based; conditions: HepG2, 72 h
[22] = system: K562; assay: Cytostatic activity against human K562 cells after 72 hrs by MTT assay; assay type: functional, cell-based; conditions: K562, 72 h; outline: as §1
[23] = system: BJ; assay: Cytostatic activity against human BJ cells after 72 hrs by MTT assay; assay type: ADME, cell-based; outline: as §1
[24] = system: Staphylococcus haemolyticus; assay: Antibacterial activity against methicillin-resistant Staphylococcus haemolyticus A/16568 after 24 hrs; assay type: functional, organism-based
[25] = system: Candida parapsilosis; assay: Antifungal activity against Candida parapsilosis after 48 hrs; assay type: functional, organism-based
[26] = system: Staphylococcus aureus; assay: Antibacterial activity against Staphylococcus aureus CCM 3953 after 24 hrs; assay type: functional, organism-based
[27] = Antiproliferative activity against human HeLaS3 cells after 72 hrs by XTT assay; assay type: functional, cell-based; conditions: HeLa S3, 72 h; outline: as §2
[28] = system: Hepatitis C virus; assay: Antiviral activity against Hepatitis C virus subtype 2a infected in human HuH7 cells; assay type: functional, organism-based, Hepacivirus hominis; conditions: genotype 2a, Huh-7

CNc1ncnc2c1c(-c1cc3ccccc3o1)cn2[C@@H]1O[C@H](CO)[C@@H](O)[C@H]1O
IC50 [1]: > 20 µM
Activity [2]: inactive
Activity [3]: inactive
IC50 [4]: > 20 µM
IC50 [5]: 75.3 µM
Activity [6]: inactive
IC50 [7]: > 20 µM
IC50 [8]: > 20 µM
Activity [9]: inactive
IC50 [10]: 8.95 µM
Activity [11]: inactive
IC50 [12]: > 20 µM
Activity [13]: inactive
Activity [14]: inactive
CC50 [15]: > 44 µM
EC50 [16]: 2.05 µM
Activity [17]: inactive
CC50 [18]: > 44 µM
Activity [19]: inactive
IC50 [20]: > 20 µM
IC50 [21]: > 20 µM
IC50 [22]: > 20 µM
IC50 [23]: 75.6 µM
Activity [24]: inactive
Activity [25]: inactive
Activity [26]: inactive
IC50 [27]: > 20 µM
EC50 [28]: 13.6 µM

Nc1nc(N)c2c(-c3cc4ccccc4o3)cn([C@@H]3O[C@H](CO)[C@@H](O)[C@H]3O)c2n1
IC50 [1]: > 20 µM
Activity [2]: inactive
Activity [3]: inactive
IC50 [4]: > 20 µM
IC50 [5]: 78.5 µM
Activity [6]: inactive
IC50 [7]: > 20 µM
IC50 [8]: 14 µM
Activity [9]: inactive
IC50 [10]: > 15 µM
Activity [11]: inactive
IC50 [12]: > 20 µM
Activity [13]: inactive
Activity [14]: inactive
CC50 [15]: > 44 µM
EC50 [16]: 5.58 µM
Activity [17]: inactive
CC50 [18]: > 44 µM
Activity [19]: inactive
IC50 [20]: > 20 µM
IC50 [21]: > 20 µM
IC50 [22]: 18.6 µM
IC50 [23]: > 100 µM
Activity [24]: inactive
Activity [25]: inactive
Activity [26]: inactive
IC50 [27]: > 20 µM
EC50 [28]: 11.5 µM

Cc1ncnc2c1c(-c1cc3ccccc3o1)cn2[C@@H]1O[C@H](CO)[C@@H](O)[C@H]1O
IC50 [1]: > 20 µM
Activity [2]: inactive
Activity [3]: inactive
IC50 [4]: 17.3 µM
IC50 [5]: 84.4 µM
Activity [6]: inactive
IC50 [7]: > 20 µM
IC50 [8]: > 20 µM
Activity [9]: inactive
IC50 [10]: > 20 µM
Activity [11]: inactive
IC50 [12]: > 20 µM
Activity [13]: inactive
Activity [14]: inactive
CC50 [15]: > 44 µM
EC50 [16]: 6.76 µM
Activity [17]: inactive
CC50 [18]: > 44 µM
Activity [19]: inactive
IC50 [20]: > 20 µM
IC50 [21]: > 20 µM
IC50 [22]: 19.5 µM
IC50 [23]: 93.9 µM
Activity [24]: inactive
Activity [25]: inactive
Activity [26]: inactive
IC50 [27]: > 20 µM
EC50 [28]: 40.2 µM

Nc1nc(N)c2c(-c3ccccc3)cn([C@@H]3O[C@H](CO)[C@@H](O)[C@H]3O)c2n1
IC50 [1]: > 20 µM
Activity [2]: inactive
Activity [3]: inactive
IC50 [4]: > 20 µM
IC50 [5]: > 100 µM
Activity [6]: inactive
IC50 [7]: > 20 µM
IC50 [8]: > 20 µM
Activity [9]: inactive
IC50 [10]: > 15 µM
Activity [11]: inactive
IC50 [12]: > 20 µM
Activity [13]: inactive
Activity [14]: inactive
CC50 [15]: > 44 µM
EC50 [16]: > 44 µM
Activity [17]: inactive
CC50 [18]: > 44 µM
Activity [19]: inactive
IC50 [20]: > 20 µM
IC50 [21]: > 20 µM
IC50 [22]: > 20 µM
IC50 [23]: > 100 µM
Activity [24]: inactive
Activity [25]: inactive
Activity [26]: inactive
IC50 [27]: > 20 µM
EC50 [28]: > 44 µM

CNc1ncnc2c1c(-c1ccoc1)cn2[C@@H]1O[C@H](CO)[C@@H](O)[C@H]1O
IC50 [1]: > 20 µM
Activity [2]: inactive
Activity [3]: inactive
IC50 [4]: > 20 µM
IC50 [5]: > 100 µM
Activity [6]: inactive
IC50 [7]: > 20 µM
IC50 [8]: > 20 µM
Activity [9]: inactive
IC50 [10]: > 15 µM
Activity [11]: inactive
IC50 [12]: > 20 µM
Activity [13]: inactive
Activity [14]: inactive
CC50 [15]: > 44 µM
EC50 [16]: 35.9 µM
Activity [17]: inactive
CC50 [18]: > 44 µM
Activity [19]: inactive
IC50 [20]: > 20 µM
IC50 [21]: > 20 µM
IC50 [22]: > 20 µM
IC50 [23]: 96.3 µM
Activity [24]: inactive
Activity [25]: inactive
Activity [26]: inactive
IC50 [27]: > 20 µM
EC50 [28]: > 44 µM

C#Cc1cn([C@@H]2O[C@H](CO)[C@@H](O)[C@H]2O)c2ncnc(OC)c12
IC50 [1]: 0.38 µM
Activity [2]: inactive
Activity [3]: inactive
IC50 [4]: > 20 µM
IC50 [5]: > 100 µM
Activity [6]: inactive
IC50 [7]: 8.16 µM
IC50 [8]: 5.14 µM
Activity [9]: inactive
IC50 [10]: 0.19 µM
Activity [11]: inactive
IC50 [12]: 4.06 µM
Activity [13]: inactive
Activity [14]: inactive
CC50 [15]: > 44 µM
EC50 [16]: 0.18 µM
Activity [17]: inactive
CC50 [18]: > 44 µM
Activity [19]: inactive
IC50 [20]: 3.49 µM
IC50 [21]: 12.7 µM
IC50 [22]: 0.3 µM
IC50 [23]: 98.4 µM
Activity [24]: inactive
Activity [25]: inactive
Activity [26]: inactive
IC50 [27]: 1.73 µM
EC50 [28]: > 44 µM

Cc1nc(N)c2c(-c3cc4ccccc4o3)cn([C@@H]3O[C@H](CO)[C@@H](O)[C@H]3O)c2n1
IC50 [1]: 4.99 µM
Activity [2]: inactive
Activity [3]: inactive
IC50 [4]: > 20 µM
IC50 [5]: 91.8 µM
Activity [6]: inactive
IC50 [7]: > 20 µM
IC50 [8]: 13.1 µM
Activity [9]: inactive
IC50 [10]: > 20 µM
Activity [11]: inactive
IC50 [12]: > 20 µM
Activity [13]: inactive
Activity [14]: inactive
CC50 [15]: 39.2 µM
EC50 [16]: 6.14 µM
Activity [17]: inactive
CC50 [18]: 39.1 µM
Activity [19]: inactive
IC50 [20]: 6.31 µM
IC50 [21]: > 20 µM
IC50 [22]: 15.7 µM
IC50 [23]: > 100 µM
Activity [24]: inactive
Activity [25]: inactive
Activity [26]: inactive
IC50 [27]: > 20 µM
EC50 [28]: 18.2 µM

Nc1ncnc2c1c(-c1ccco1)cn2[C@@H]1O[C@H](CO)[C@@H](O)[C@H]1O
IC50 [1]: 0.05 µM
Activity [2]: inactive
Activity [3]: inactive
IC50 [4]: 0.04 µM
IC50 [5]: 36.5 µM
Activity [6]: inactive
IC50 [7]: 0.03 µM
IC50 [8]: 0.17 µM
Activity [9]: inactive
Activity [11]: inactive
IC50 [12]: 0.03 µM
Activity [13]: inactive
Activity [14]: inactive
CC50 [15]: > 44 µM
EC50 [16]: > 44 µM
Activity [17]: inactive
CC50 [18]: > 44 µM
Activity [19]: inactive
IC50 [20]: 0.21 µM
IC50 [22]: 0.04 µM
IC50 [23]: 18.3 µM
Activity [24]: inactive
Activity [25]: inactive
Activity [26]: inactive
IC50 [27]: 0.05 µM
EC50 [28]: > 44 µM

Nc1nc(N)c2c(-c3ccoc3)cn([C@@H]3O[C@H](CO)[C@@H](O)[C@H]3O)c2n1
IC50 [1]: > 20 µM
Activity [2]: inactive
Activity [3]: inactive
IC50 [4]: > 20 µM
IC50 [5]: > 100 µM
Activity [6]: inactive
IC50 [7]: > 20 µM
IC50 [8]: > 20 µM
Activity [9]: inactive
IC50 [10]: > 20 µM
Activity [11]: inactive
IC50 [12]: > 20 µM
Activity [13]: inactive
Activity [14]: inactive
CC50 [15]: > 44 µM
EC50 [16]: 21.3 µM
Activity [17]: inactive
Activity [19]: inactive
IC50 [20]: > 20 µM
IC50 [21]: > 20 µM
IC50 [22]: > 20 µM
IC50 [23]: > 100 µM
Activity [24]: inactive
Activity [25]: inactive
Activity [26]: inactive
IC50 [27]: > 20 µM
